High-throughput results as filed in PubChem BioAssay.
UHRF1 binding: blocks human UHRF1 binding to methylated DNA | Q96T88 | UHRF1 binding to methylated oligo, TR-FRET | inhibition, % at 4.4 µM | hit rate 0.75% among 370,000 | AID 687016; in the data active means inhibition above about 21%;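 further: UHRF1 SRA domain binding a hemimethylated CpG hairpin DNA probe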
core dimer inh: blocks dimerization of HCV core protein. TR-FRET GST/Flag-core106 dimerization, 1536-well. inhibition, % at 5 µM. hit rate 0.33% among 300,000. AID 1899;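 active means inhibition above the mean of all tested compounds plus 3 SD, set per screening campaign, cut at about 45% in these data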
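System – GST-tagged and Flag-tagged HCV core protein residues 1-106 · Repeats – one well for each compound · Technique – TR-FRET 671 and 617 nm emission · Doses – one concentration, 5 µM, in 0.5% DMSO · Times – 4 h, 22.5 °C incubation · Also added – Eu donor and XL665 acceptor anti-tag antibodies · Measure – percent inhibition of core106 dimerization signal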
TDP2 absorb: TDP2 (human) inhibition, absorbance primary screen; recombinant TDP2, T5PNP hydrolysis, p-nitrophenol absorbance 415 nm; inhibition, % at 12.8 µM; hit rate 0.34% among 370,000;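 active means inhibition above the mean of all tested compounds plus 3 SD, set per campaign, cut at about 25% in these data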
Target sequence (O95551 whole entry, looked up): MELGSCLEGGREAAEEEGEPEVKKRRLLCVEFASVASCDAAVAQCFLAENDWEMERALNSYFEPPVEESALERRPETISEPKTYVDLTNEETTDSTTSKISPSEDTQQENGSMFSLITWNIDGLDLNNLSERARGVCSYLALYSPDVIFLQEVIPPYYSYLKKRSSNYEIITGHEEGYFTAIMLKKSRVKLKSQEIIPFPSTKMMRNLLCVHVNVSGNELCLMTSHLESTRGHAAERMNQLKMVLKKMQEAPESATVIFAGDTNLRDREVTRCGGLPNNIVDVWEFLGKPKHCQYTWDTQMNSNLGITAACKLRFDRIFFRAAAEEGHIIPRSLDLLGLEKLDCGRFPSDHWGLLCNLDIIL
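Evaluation: % inhibition relative to enzyme-containing and enzyme-free wells. Material: recombinant human TDP2. Benchmarks: enzyme-free and DMSO wells. Timing: enzyme reaction with compound for 2 h at 37 °C. Compound dosing: 12.8 µM only. Measured by: p-Nitrophenol epi absorbance. Reagent: T5PNP substrate at 5 mM, a TopII-DNA adduct mimic. Replication: single well per compound.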
LEDGF integ inh: blocks HIV-1 LEDGF/p75-dependent DNA integration. TR-FRET IN-LEDGF/p75 DNA integration, Eu/Cy5. inhibition, % at 3.7 µM. hit rate 0.64% among 370,000. AID 743269;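 active means inhibition above the screen-wide mean plus 3 SD, cut at about 13% in these data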;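 further: signal is the Cy5 over europium emission ratio at 671 and 618 nm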
MBD2 inh: inhibitors of human MBD2 binding to methylated oligonucleotide | TR-FRET | AID 686964 | inhibition, % at 4.4 µM | hit rate 0.31% among 370,000 | Q9UBB5; in the data active means inhibition above about 13%
IN multimer act: activates HIV-1 integrase multimerization in LEDGF counter-screen; shares compounds with LEDGF integ inh; TR-FRET HIV-1 integrase multimerization, biochemical; activation, % at 7.7 µM; hit rate 17% among 2,000; in the data active means activation above about 8.9%
TRFRET interf: counter-screen for LEDGF/p75 integration inhibitors: TR-FRET optical interference; shares compounds with LEDGF integ inh; TR-FRET optical interference counterscreen, HIV-1 IN multimerization; inhibition, % at 7.7 µM; 2,000 tested, under 10 active; AID 1053135;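 active means inhibition above the mean over all tested compounds plus 3 SD, which no compound reached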
LEDGF integ conf: confirmation of HIV-1 LEDGF/p75-dependent integration inhibitors | shares compounds with LEDGF integ inh | TR-FRET LEDGF/p75-dependent HIV-1 integration, biochemical | inhibition, % at 3.7 µM | hit rate 36% among 2,000 | AID 1053136; in the data active means inhibition above about 14%
Hits are given with their value; 0 = inactive; - = no result shown. Hits are enriched below; roughly 1.8% of the tested compounds scored in any of these assays.

SMILES	UHRF1 binding	core dimer inh	TDP2 absorb	LEDGF integ inh	MBD2 inh	IN multimer act	TRFRET interf	LEDGF integ conf
CCc1ccc(N2C(=O)NC(=O)/C(=C\c3cc(C)n(-c4cc(C(=O)O)cc(C(=O)O)c4)c3C)C2=O)cc1	0	0	0	29.4	0	0	0	21.4
Fc1cccc(-c2ccc3c(c2)CN(c2cccc(Cl)c2)Cc2cnnn2-3)c1	0	-	0	33.6	0	0	0	20.3
Oc1ccc(CC2CC3CCN2CC3)cc1O (centres undefined)	0	0	0	0	0	-	-	-
O=S(=O)(c1ccc(Cl)cc1)N1Cc2ccc(Br)cc2-n2nncc2C1	0	-	0	0	0	-	-	-
Fc1ccc2nc(-c3ccc(CN4CCC(n5nnc6ccccc65)CC4)cc3)c(-c3ccccc3)nc2c1	0	-	0	0	0	-	-	-
O=C1NC(=O)N(c2ccccc2)C(=O)/C1=C/C=C/c1ccco1	0	0	0	28.3	0	0	0	18.6
O=C(c1cc(-c2ccc(Cl)cc2)n(-c2ccc(Cl)cc2Cl)n1)N1CCOCC1	0	0	0	26.2	0	0	0	0
COc1ccc(CCNCc2ccncc2)cc1	0	0	0	14.3	0	0	0	0
c1ccc(-c2nc3ccccc3nc2-c2ccc(CN3CCC(n4nnc5ccccc54)CC3)cc2)cc1	0	-	0	0	0	-	-	-
CC(C)(C)C(=O)N1Cc2cc(-c3ccccc3)ccc2-n2nncc2C1	0	-	0	14.8	0	0	0	0
CCN(CC)c1ccc(CN(C)CCc2ccc(OC)c(OC)c2)cc1	0	0	0	0	0	-	-	-
C=C1C(=O)O[C@@H]2C[C@@H](C)[C@@H]3C=CC(=O)[C@@]3(C)[C@@H](OC(=O)CC(=O)O[C@H]3[C@@H]4C(=C)C(=O)O[C@@H]4C[C@@H](C)[C@@H]4C=CC(=O)[C@]43C)[C@H]12	0	0	0	25.0	0	0	0	59.2
COc1ccc(P2(=O)Nc3ccccc3N2)cc1	0	0	0	0	0	-	-	-
Oc1ccc(C[C@H]2NCCc3cc(O)c(O)cc32)cc1O	30.1	-	0	55.2	0	18.0	0	29.9
COC(=O)C1CC(OC(C)=O)C(=O)[C@H]2C1(C)CC[C@H]1C(=O)OC(c3ccoc3)CC12C (some centres undefined)	0	-	0	0	0	-	-	-
COc1ccc(CC2=NCCc3cc(OC)c(OC)cc32)cc1OC	21.4	-	30.6	26.6	0	0	0	0
CC[C@]12CCN(CC3(O)CC3)C(Cc3ccc(O)cc31)C2(C)C	0	-	0	0	0	-	-	-
CC(C)OC(=O)C1C(c2ccc(I)cc2)CC2CCC1N2C (centres undefined)	0	-	0	0	0	-	-	-
COc1ccc(Cc2nccc3cc(OC)c(OC)cc23)cc1OC	0	0	0	32.6	0	0	0	0
Cc1ccc(N2C(=O)NC(=O)/C(=C\c3cc(C)n(-c4cc(C(=O)O)cc(C(=O)O)c4)c3C)C2=O)cc1	25.7	0	0	35.8	0	0	0	0
O=c1cccc2n1CC1CC2CN(C(c2cccc(F)c2)c2sc3ncnn3c2O)C1 (centres undefined)	0	0	0	16.6	0	0	0	0
Cc1cccc(N2C(=O)NC(=O)/C(=C/c3ccc([N+](=O)[O-])o3)C2=O)c1	-	0	-	-	-	-	-	-
Cc1cccc(N2C(=O)NC(=O)/C(=C\C=C\c3ccco3)C2=O)c1	0	0	0	31.2	0	0	0	27.8
CN(C)C(=O)Oc1ccc(Cl)c2ccccc12	0	0	0	0	0	-	-	-
Cc1ccc(N2C(=O)NC(=O)/C(=C\C=C\c3ccco3)C2=O)cc1	0	0	0	40.6	0	0	0	33.1
SMILES	UHRF1 binding	core dimer inh	TDP2 absorb	LEDGF integ inh	MBD2 inh	IN multimer act	TRFRET interf	LEDGF integ conf
COc1ccc2c(c1)NP(=S)(c1ccccc1)N2C (centres undefined)	0	-	0	18.2	0	0	0	0
Fc1ccc(N2Cc3ccccc3-n3nncc3C2)cc1	0	-	0	20.6	0	0	0	19.2
COC1CC=C2CCN3CCC4=C(CC(=O)OC4)C23C1 (centres undefined)	0	-	0	0	0	-	-	-
Cc1cccc(N2C(=O)/C(=C/c3ccc(CN(CCC#N)S(C)(=O)=O)o3)C(=O)NC2=S)c1	0	0	0	25.2	0	0	0	36.0
O=C(OCc1ccccc1)N1CCC2CC1c1cc(N3Cc4ccccc4-n4nncc4C3)ccc12 (centres undefined)	0	-	0	26.1	0	0	0	0
Cc1c(OC(=O)N(C)C)ccc2c1O/C(=C\c1ccco1)C2=O	0	-	0	17.5	0	0	0	0
Cc1ccc(OC(=O)N(C)C[C@H]2OCc3cnnn3CCCC(=O)N([C@@H](C)CO)C[C@@H]2C)cc1	0	-	0	0	0	-	-	-
C[C@H](NC(=O)N1C[C@H]2C[C@@H](C1)c1cccc(=O)n1C2)C(=O)Nc1cccc(F)c1	0	0	0	0	0	-	-	-
O=C1NC(=S)NC(=O)C1C1CCCCC1	0	0	0	0	0	-	-	-
Cc1ccc(N2C(=O)NC(=O)/C(=C\C=C\c3ccco3)C2=O)cc1C	0	0	0	29.2	0	0	0	33.6
COc1ccc(OC(=O)N(C)C[C@H]2OCc3cnnn3CCCC(=O)N([C@@H](C)CO)C[C@@H]2C)cc1	0	-	0	0	0	-	-	-
Cc1ccc(N2C(=O)NC(=O)/C(=C\c3ccoc3)C2=O)cc1	0	0	0	0	0	-	-	-
COC1CC2C=C(C)C=CC=CC(=O)NC(c3ccccc3)CC=CCCC(O)CC(=O)C2=C1O (centres undefined)	0	-	0	22.4	0	0	0	49.8
COC(=O)C1C(c2ccc(C)cc2)CC2CCC1N2C (centres undefined)	0	-	0	0	0	-	-	-
CN(C)c1ccc(/C=C/C=C2/C(=O)NC(=O)N(c3ccccc3)C2=O)cc1	0	-	0	0	0	-	-	-
Cc1ccc(N2C(=O)NC(=O)/C(=C\c3cc(C)n(-c4ccc(C(=O)O)cc4)c3C)C2=O)cc1	0	0	0	0	0	-	-	-
CCC(CO)NC(=O)C1C=C2c3cccc4[nH]cc(c34)CC2N(C)C1 (centres undefined)	0	0	0	21.3	0	0	0	0
COC(=O)C1=C(c2ccc(OC(F)(F)F)cc2)C[C@@H]2CC[C@H]1N2C(=O)NCc1ccco1	0	-	0	0	0	-	-	-
COc1cc(C2c3cc(O)c(OC)cc3CC3C(=O)OCC32)ccc1O (centres undefined)	0	-	0	13.9	0	0	0	0
CN1C(=O)C(C2CCCCC2)C(=O)N(C)C1=O	0	-	0	54.7	0	0	0	0
